The subject of data set [1] is AML cell lines. In words: CellTiter-Glo cell viability across the cell line panel. The class given is cell-based, human. The settings on record: for sensitivity of the Val-boroPro-sensitive AML cell lines to the compound: cell viability relative to DMSO; for sensitivity of the Val-boroPro-sensitive AML cell lines to the compound / reduction in cell viability: 48 h. (In general: In ATP-based viability assays light output follows the ATP content of the culture.)

The test system of data set [2] is caspase-1 knockout OCI-AML2, MV4;11 and THP-1 cells. Kind of data set: Cell viability of caspase-1 knockout cells. In kind it is cell-based, human.
Another data set has as its system K562 cells. In words: CellTiter-Glo cell viability assay. In kind it is cell-based, human.
In the next data set the test system is HEK 293T cells. Kind of data set: CellTiter-Glo cell viability assay. The settings on record: HEK293T. The class given is cell-based, human.
The subject of a further data set is non-AML cell lines. Kind of data set: CellTiter-Glo cell viability across the cell line panel. The class given is cell-based, human. The procedure, abridged:
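Cells were dispensed at 2000 cells/well in 25 μL of medium, and compound was added by pintool. MV4;11 and RS4;11 were incubated 22 h and all other lines 46 h, at 37 °C. Plates were equilibrated to room temperature, then CellTiter-Glo was added, with 2 min orbital shaking and 10 min at room temperature. Luminescence is expressed relative to DMSO as mean ± SEM of three biological replicates.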

Data set [3] deals with NLRP1−/− THP-1 and MV4;11 cells. In words: LDH release / GSDMD cleavage in NLRP1 knockout cells. In kind it is cell-based, human. (In general: LDH in the medium is a marker of cell lysis.)
Data set [4] concerns CARD8−/− THP-1, MV4;11 and OCI-AML2 cells. In words: LDH release / GSDMD cleavage in CARD8 knockout cells. Particulars: 2 μM; 24 h OCI-AML2 and MV4;11, 48 h THP-1. The class given is cell-based, human.
Data set [5] has as its system HEK 293T cells stably expressing hCASP1 and hGSDMD transfected with CARD8. In words: LDH release from transfected HEK 293T cells. The class given is cell-based, human. Particulars: 2 μM, 24 h; CARD8 but not NLRP1 or S297A CARD8. The procedure, abridged:
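HEK 293T cells stably expressed human caspase-1 (hygromycin-selected) and gasdermin D (puromycin-selected) after lentiviral transduction. They were seeded at 0.5 × 10^6/well in DMEM/10% FBS one day before Fugene HD transfection, with total DNA brought to 2 μg with RFP vector; RFP vector alone served as mock. After 24 h, cells got DMSO or 2 μM for a further 24 h. Supernatant LDH was measured (mean ± SEM, three experiments).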

The subject of another data set is sensitive AML cell lines. Kind of data set: Immunoblotting of GSDMD and PARP cleavage. The class given is cell-based, human. The settings on record: 24 h.
Another data set concerns MV4;11 leukemia cells. Kind of data set: Disseminated MV4. The settings on record: 20 μg i.p. once daily, 5 days a week for 4 weeks; log-rank test. The class given is in vivo, mouse. In a few lines: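 Luciferase-expressing MV4;11 cells (1 million, neomycin-selected) were injected into the tail vein of 200 cGy-irradiated 7-week female NSG mice. From day 5, randomized mice (n=9/group) got 100 μL i.p. vehicle (1 mM HCl in PBS, pH 7.4) or 20 μg/100 μL once daily, 5 days/week for 4 weeks. BLI tracked burden. Survival ran from inoculation to moribund state (6/group), analysed by log-rank test.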

Data set [6] concerns CASP1−/− MV4;11 leukemia cells. In words: Disseminated CASP1−/− MV4. In kind it is in vivo, mouse. The settings on record: 20 μg i.p. once daily, 5 days a week, 3 weeks. In a few lines:
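NSG mice (female, 7 weeks, 200 cGy irradiated) received 1 million luciferase-expressing CASP1−/− MV4;11 cells by tail vein. On day 5 they were randomized (n=9/group) and dosed i.p. with 100 μL vehicle (1 mM HCl in PBS, pH 7.4) or 20 μg/100 μL once daily, 5 days/week. Dosing stopped after 3 weeks. Burden was tracked by bioluminescence; survival to moribund state used all 9 animals.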

Another data set can be described thus: Tolerability in MV4. The class given is in vivo, mouse. Particulars: NSG mice, 20 μg i.p., treatment day 23. In a few lines:
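Disseminated MV4;11-Luc NSG model: mice were dosed i.p. with 100 μL vehicle (1 mM HCl/PBS) or 20 μg/100 μL daily, 5 days/week, and weighed daily. After 23 days of dosing, peripheral blood was taken from 3 mice per group, chosen by high, median and low BLI flux. It was analysed for complete blood counts and blood chemistry. Femur, spleen, lung and liver sections were H&E-stained.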

The nature of data set [7]: Evaluation in wild-type C57BL/6J mice. The class given is in vivo, mouse. Particulars: 20 μg i.p. In a few lines: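 Female C57BL/6J mice (7 weeks) received vehicle (1 mM HCl/PBS) or 20 μg either once (n=5/group, harvested at 6 h or 24 h) or once daily, 5 days/week for two weeks (10 doses, n=4, harvested 24 h after the last dose). Blood was analysed for complete blood count and blood chemistry.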

Data set [8] concerns primary human cancer AML-10. In words: AML-10 patient-derived xenograft. The class given is in vivo, mouse. Particulars: 2 mg/kg, PDX model. For orientation: A xenograft is tissue or cells of one species grown in another, often human tumour cells in immunodeficient mice.
The next data set concerns primary AML cells. Kind of data set: Primary cancer cell assay. The class given is cell-based, human. Particulars: 20 µM, 48 h, FACS.
The test system of a further data set is primary T-ALL samples. In words: Primary cancer cell assay. In kind it is cell-based, human. The settings on record: 20 µM, FACS. In a few lines: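 Bone marrow aspirates were strained, Ficoll-separated and ACK-lysed, then frozen; AML samples 1–4 were first passaged in NSG mice. Cells were thawed in IMDM/15% FBS with DNase1 and cultured with 2-mercaptoethanol, G-CSF, SCF, IL-3 and FLT3-ligand. One day later, 100,000 cells/well were treated in triplicate with 20 μM or DMSO for 40 h at 37 °C. Death was scored by flow cytometry (anti-human/anti-mouse CD45, PI or DAPI).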

The test system of the next data set is primary B-ALL. Kind of data set: Primary cancer cell assay. The settings on record: 20 µM, 48 h, FACS. In kind it is cell-based, human.
For data set [9], the system named is primary human cord blood CD34+ cells. In words: CellTiter-Glo cell viability assay. In kind it is cell-based. Particulars: 6 μM, 24 h, Cell Titer Glo. The procedure, abridged: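 Human cord blood cells were thawed in IMDM/15% FBS with DNase1 (1 mg/mL). Culture medium was IMDM/10% FBS with TPO, SCF and G-CSF (each 100 ng/mL). Cells were assayed immediately after thawing at 2000 cells/well with pintool compound addition, incubated 22 h at 37 °C, and read by CellTiter-Glo luminescence after 2 min shaking and 10 min at room temperature.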

The conditions of data set [10]: cited from earlier work.
The test system of another data set is G-CSF and Cxcl1. Particulars: mice; cited from earlier work.
The next data set has as its system G-CSF. Particulars: healthy volunteers and cancer patients; cited from earlier work.
The next data set has as its system THP-1 or MV4;11 cells. In words: LDH release with Val-boroPro plus bortezomib. The class given is cell-based, human. The settings on record: bortezomib 100 nM with Val-boroPro 2 μM, 6 h.
In data set [11] the test system is AML cell lines. The settings on record: cited from earlier work.

Entries after “also recorded” stand apart in the source; their conditions may differ.

With `CC[C@@H](C)[C@H](N)C(=O)N1Cc2ccccc2C1` [L-allo-Ile-isoindoline], in the data set on AML cell lines [1], the “sensitivity of the Val-boroPro-sensitive AML cell lines to the compound” value was “sensitive”. The “sensitivity of caspase-1 knockout cells” value in data set [2] is reported as “resistant”.
By IC50 is commonly meant the midpoint of a concentration-inhibition curve. With `CC(C)[C@H](N)C(=O)N1CCC[C@H]1B(O)O` [Val-boroPro], the “cell death after 5 days of treatment” value in the data set on K562 cells and in the data set on HEK 293T cells was “no cell death” throughout. Further, the “reduction in cell viability” value in the data set on AML cell lines [1] (KG1, THP-1 and NOMO-1) was 40–65%; in the data set on AML cell lines [1] (MV4;11, OCI-AML2, SET-2, RS4;11 and MOLM-13), above 80%. In the data set with AML cell lines [1] (Homo sapiens, read-out: IC50 values in sensitive AML cell lines), the IC50 was in the range of 6 to 206 nM. Also, the “time in which cells died” value in the data set with AML cell lines [1] (MV4;11 and OCI-AML2 cells) is 1 to 2 days. Besides, the “compound treatment required to achieve maximal cell killing” value in the data set with AML cell lines [1] (THP-1 and NOMO-1 cells) is listed as 5 days. Further, the “activity against non-AML cell lines tested” value in the data set on non-AML cell lines is listed as “no activity”. Besides, the “sensitivity of caspase-1 knockout cells” value in data set [2] was “resistant”. In addition, in data set [3], the “pyroptosis in NLRP1−/− cells” value was “induced pyroptosis”. For the same molecule, the “sensitivity of CARD8−/− cells (GSDMD cleavage, cell death)” value in data set [4] is on record as “completely resistant”. Besides, in data set [5], the “cytotoxicity in CARD8-expressing HEK 293T cells” value is on record as “sensitive”. In the data set with sensitive AML cell lines, the “cleavage of gasdermin D (GSDMD), not PARP” value is on record as “induced cleavage”. The “median extension in survival” value in the data set with MV4;11 leukemia cells is 24.5 days. For the same molecule, in data set [6], the “efficacy against CASP1−/− MV4;11 cells in vivo (bioluminescence, survival)” value is listed as “absolutely no efficacy; also recorded: not statistically different”. Moreover, the “effects on peripheral blood cell counts, serum chemistry, body weight” value in “Tolerability in MV4” is “no significant effects”. Also, in data set [7], the “effects on peripheral blood counts or body weight” value is given as “no significant effects”. Moreover, the “weight loss associated with leukemia progression” value in [8] is “slowed weight loss”. In addition, the “cell death in primary AML samples” value with primary AML cells is on record as “sensitive”. Moreover, the “cell death in primary T-ALL samples” value in the data set with primary T-ALL samples is on record as “completely resistant”. For the same molecule, the “cell death in primary B-ALL” value with primary B-ALL is “sensitive”. Moreover, the “cell death in primary CD34+ human cord blood cells” value in data set [9] is given as “sensitive”. For the same molecule, in data set [10], the “maximum tolerated dose in humans” value is reported as “without reaching a maximum tolerated dose”. The “serum concentrations reached in humans” value in [10] is above 100 nM. Moreover, the “serum protein levels of several cytokines, including G-CSF and Cxcl1” value in the data set with G-CSF and Cxcl1 was “increases”. In addition, the “levels of a number of cytokines, including G-CSF” value in the data set with G-CSF was “elevated”.
Take `CC(C)C[C@H](NC(=O)[C@H](Cc1ccccc1)NC(=O)c1cnccn1)B(O)O` [bortezomib]: in the data set with THP-1 or MV4;11 cells, the “effect on activation of CARD8 by Val-boroPro (LDH release)” value was “blocks”.
As to `N[C@@H](CC(=O)N1CCn2c(nnc2C(F)(F)F)C1)Cc1cc(F)c(F)cc1F` [sitagliptin], the “sensitivity of the Val-boroPro-sensitive AML cell lines to the compound” value in the data set with AML cell lines [1] is given as “not sensitive”.
As for `N#C[C@@H]1CCCN1C(=O)CNC12CC3CC(CC(O)(C3)C1)C2` [vildagliptin], the “anti-AML cytotoxicity on its own” value with AML cell lines [11] is listed as “did not exhibit any anti-AML cytotoxicity”.
